Measured values as given in ChEMBL document CHEMBL1147663, “Structure-activity relationships of bifunctional peptides based on overlapping pharmacophores at opioid and cholecystokinin receptors” (J Med Chem, 2006).
Activity calls are given as the source filed them. No cut-off for these calls is given here.

Columns and labels:
[1] = target: T1, Delta-type opioid receptor (Homo sapiens, UniProt P41143); experiment: Displacement of [3H]DPDPE from human delta opioid receptor expressed in HN9.10 cells; assay type: cell-based
Procedure, shortened: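 HN9.10 cell membranes (50 μg) expressing hDOR, 10 test concentrations with 1.0 nM [3H]DPDPE in 50 mM Tris pH 7.4 with peptidase inhibitors and BSA, 3 h at 25 °C, duplicates; filtration, scintillation counting. Nonspecific with 10 μM naloxone. Ki by Cheng–Prusoff.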

Mu-type opioid receptor [2] = target: T2, Mu-type opioid receptor (Rattus norvegicus, UniProt P33535); experiment: Displacement of [3H]DAMGO from rat mu opioid receptor expressed in HN9.10 cells; assay type: cell-based
Procedure, shortened: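 HN9.10 cell membranes (50 μg) expressing rMOR, 10 test concentrations with 1.0 nM [3H]DAMGO in 50 mM Tris pH 7.4 with peptidase inhibitors and BSA, 3 h at 25 °C, duplicates; filtration, scintillation counting. Nonspecific with 10 μM naloxone. Ki by Cheng–Prusoff.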

[3] = target: T1, Delta-type opioid receptor; experiment: Activity against [35S]GTP-gamma-S binding to human delta opioid receptor expressed in HN9.10 cells; assay type: functional, cell-based
Procedure, shortened: (§1)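 Membranes (10 μg) from HN9.10 cells stably expressing hDOR or rMOR; various drug concentrations in duplicate or triplicate, 90 min at 30 °C in HEPES pH 7.4 with GDP, MgCl2, NaCl, 0.1 nM [35S]GTPγS; filtration, scintillation counting.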

[4] = target: Mu-type opioid receptor (Rattus norvegicus) (UniProt P33535); experiment: (§2) Activity against [35S]GTP-gamma-S binding to rat mu opioid receptor expressed in HN9.10 cells; assay type: functional, cell-based; procedure, shortened: as §1
Mu-type opioid receptor [5] = target: T2, Mu-type opioid receptor; experiment: as §2; assay type: functional, cell-based; procedure, shortened: as §1
[6] = target: Delta-type opioid receptor (Mus musculus, UniProt P32300); experiment: Agonist activity at delta opioid receptor assessed as inhibition of electrically stimulated ICR mouse vas deferens contraction; assay type: functional, tissue-based
Procedure, shortened: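 Vas deferens from male ICR mice, in 20 mL baths at 0.5 g tension, Mg-free oxygenated Krebs, 37 °C; electrical stimulation 0.1 Hz, 2.0 ms pulses, supramaximal voltage. Cumulative addition to maximal inhibition; integrity checked with 10 nM DPDPE. IC50 by Hill-equation nonlinear least-squares fit, at least four tissues.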

Mu-type opioid receptor [7] = target: Mu-type opioid receptor (Cavia porcellus, UniProt P97266); experiment: Agonist activity at mu opioid receptor assessed as inhibition of electrically stimulated Hartley guinea pig ileum contraction; assay type: functional, tissue-based
Procedure, shortened: (§3)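 Longitudinal muscle–myenteric plexus strips from male Hartley guinea pig ileum, 1 g tension, oxygenated Krebs at 37 °C; 0.1 Hz, 0.4 ms supramaximal stimulation. […] Integrity checked with 10 nM PL-017. Hill-equation fit, at least four tissues.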

[8] = target: T3, Cholecystokinin receptor type A (Homo sapiens, UniProt P32238); experiment: Displacement of [125I]CCK-8(SO3) from human CCK1 receptor expressed in HEK293 cells; assay type: cell-based
T3 sequence (P32238 whole entry): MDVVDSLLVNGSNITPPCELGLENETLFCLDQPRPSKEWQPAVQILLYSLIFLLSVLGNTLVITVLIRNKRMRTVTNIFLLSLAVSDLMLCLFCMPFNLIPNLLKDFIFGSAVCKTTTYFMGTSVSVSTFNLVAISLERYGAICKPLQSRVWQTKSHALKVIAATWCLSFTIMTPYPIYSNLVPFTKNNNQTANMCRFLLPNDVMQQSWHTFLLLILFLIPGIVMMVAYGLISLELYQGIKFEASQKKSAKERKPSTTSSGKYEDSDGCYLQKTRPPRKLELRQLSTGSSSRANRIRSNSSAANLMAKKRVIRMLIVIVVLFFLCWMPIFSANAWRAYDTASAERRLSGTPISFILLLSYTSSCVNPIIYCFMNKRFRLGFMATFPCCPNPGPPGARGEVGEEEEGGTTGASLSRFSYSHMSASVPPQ

[9] = target: T4, Gastrin/cholecystokinin type B receptor (Homo sapiens, UniProt P32239); experiment: Displacement of [125I]CCK-8(SO3) from human CCK2 receptor expressed in HEK293 cells; assay type: cell-based
T4 sequence (P32239 whole entry): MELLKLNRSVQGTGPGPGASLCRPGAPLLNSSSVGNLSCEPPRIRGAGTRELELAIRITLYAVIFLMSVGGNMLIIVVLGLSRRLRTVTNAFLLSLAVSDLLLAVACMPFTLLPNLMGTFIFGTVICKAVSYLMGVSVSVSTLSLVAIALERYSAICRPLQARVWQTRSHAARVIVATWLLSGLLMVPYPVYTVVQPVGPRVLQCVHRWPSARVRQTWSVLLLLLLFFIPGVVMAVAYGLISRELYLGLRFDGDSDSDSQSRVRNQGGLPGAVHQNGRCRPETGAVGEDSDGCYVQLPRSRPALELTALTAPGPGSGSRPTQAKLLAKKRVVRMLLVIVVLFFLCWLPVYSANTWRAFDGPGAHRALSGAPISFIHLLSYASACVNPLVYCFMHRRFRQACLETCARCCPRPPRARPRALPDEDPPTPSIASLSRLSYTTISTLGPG

[10] = target: T3, Cholecystokinin receptor type A; experiment: Antagonist activity at CCK1 receptor expressed in HEK 293 cells assessed as accumulation of [3H]inositol phosphates by PI assay; assay type: functional, cell-based, HEK293
[11] = target: T4, Gastrin/cholecystokinin type B receptor; experiment: Antagonist activity at CCK2 receptor expressed in HEK293 cells assessed as accumulation of [3H]inositol phosphates by PI assay; assay type: functional, cell-based
[12] = target: T5, Gastrin/cholecystokinin type B receptor (Homo sapiens) (UniProt P32239); settings: HEK293
T5 sequence (whole entry): T4 sequence (P32239 whole entry)

[13] = target: Delta-type opioid receptor (Mus musculus) (UniProt P32300); experiment: Agonist activity at delta opioid receptor assessed as inhibition of electrically stimulated ICR mouse vas deferens contraction at 1 uM; assay type: functional, tissue-based
[14] = target: Mu-type opioid receptor (Cavia porcellus) (UniProt P97266); experiment: Agonist activity at mu opioid receptor assessed as inhibition of electrically stimulated Hartley guinea pig ileum contraction at 1 uM; assay type: functional, tissue-based; procedure, shortened: as §3
[15] = target: T6, Cholecystokinin receptor type A (Homo sapiens) (UniProt P32238); settings: HEK293
T6 sequence (whole entry): T3 sequence (P32238 whole entry)

T2 sequence (P33535 whole entry): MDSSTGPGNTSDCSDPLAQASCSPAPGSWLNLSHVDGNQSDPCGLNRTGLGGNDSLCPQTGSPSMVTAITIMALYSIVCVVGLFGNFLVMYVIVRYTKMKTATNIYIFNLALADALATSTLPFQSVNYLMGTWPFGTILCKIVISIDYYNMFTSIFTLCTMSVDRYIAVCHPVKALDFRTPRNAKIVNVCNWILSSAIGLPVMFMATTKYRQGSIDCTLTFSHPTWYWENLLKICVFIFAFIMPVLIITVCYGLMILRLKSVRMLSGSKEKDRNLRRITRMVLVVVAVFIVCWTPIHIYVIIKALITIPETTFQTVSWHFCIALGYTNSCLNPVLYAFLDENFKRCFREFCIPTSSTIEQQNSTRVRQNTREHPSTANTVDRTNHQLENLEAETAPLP
Chain of Mu-type opioid receptor (Rattus norvegicus) (P33535 whole entry): as above
Chain of Mu-type opioid receptor (Cavia porcellus, UniProt P97266) (P97266 whole entry): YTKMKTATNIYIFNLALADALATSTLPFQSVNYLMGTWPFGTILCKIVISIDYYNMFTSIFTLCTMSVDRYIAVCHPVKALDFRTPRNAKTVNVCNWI
Chain of Delta-type opioid receptor (Mus musculus, UniProt P32300) (P32300 whole entry): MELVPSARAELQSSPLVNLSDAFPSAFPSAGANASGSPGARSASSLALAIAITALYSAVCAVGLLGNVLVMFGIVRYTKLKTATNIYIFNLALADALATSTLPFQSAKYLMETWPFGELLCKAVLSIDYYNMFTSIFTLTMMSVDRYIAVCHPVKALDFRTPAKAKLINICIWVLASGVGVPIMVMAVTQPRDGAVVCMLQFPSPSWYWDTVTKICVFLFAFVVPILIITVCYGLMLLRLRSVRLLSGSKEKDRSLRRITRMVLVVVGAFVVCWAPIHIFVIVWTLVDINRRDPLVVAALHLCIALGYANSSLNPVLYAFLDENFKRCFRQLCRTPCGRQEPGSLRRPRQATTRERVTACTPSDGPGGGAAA
T1 sequence (P41143 whole entry): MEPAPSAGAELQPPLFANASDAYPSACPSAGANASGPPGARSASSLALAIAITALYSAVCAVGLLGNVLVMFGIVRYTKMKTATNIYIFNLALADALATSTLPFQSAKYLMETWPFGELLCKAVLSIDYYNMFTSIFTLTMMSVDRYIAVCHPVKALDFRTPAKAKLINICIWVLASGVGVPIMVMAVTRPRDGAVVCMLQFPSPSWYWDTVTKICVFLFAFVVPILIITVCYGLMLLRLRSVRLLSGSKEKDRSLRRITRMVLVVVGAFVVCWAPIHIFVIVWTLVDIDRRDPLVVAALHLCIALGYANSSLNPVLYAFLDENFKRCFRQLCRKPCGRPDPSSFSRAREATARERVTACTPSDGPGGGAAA
Chain of Mu-type opioid receptor (Cavia porcellus) (P97266 whole entry): as the sequence (P97266 whole entry) above
Chain of Delta-type opioid receptor (Mus musculus) (P32300 whole entry): as the sequence (P32300 whole entry) above

Structure (SMILES) | IC50 [1] [nM] | Ki [1] [nM] | IC50 (Mu-type opioid receptor [2]) [nM] | Ki (Mu-type opioid receptor [2]) [nM] | EC50 [3] [nM] | Emax [3] [%] | Emax [4] [%] | EC50 (Mu-type opioid receptor [5]) [nM] | IC50 [6] [nM] | IC50 (Mu-type opioid receptor [7]) [nM] | IC50 [8] [nM] | Ki [8] [nM] | IC50 [9] [nM] | Ki [9] [nM] | EC50 [10] [nM] | EC50 [11] [nM] | Log EC50 [12] | inhibition [13] [%] | inhibition [14] [%] | Log EC50 [15]
CCCC[C@H](NC(=O)[C@H](Cc1c[nH]c2ccccc12)NC(=O)CNC(=O)[C@@H](Cc1ccccc1)NC(=O)[C@@H](N)Cc1ccc(O)cc1)C(=O)N[C@@H](CC(=O)O)C(=O)N[C@@H](Cc1ccccc1)C(N)=O | 0.427 | 0.2 | 79.4 | 34 | 0.9 | 170 | 180 | 1.4 | 12 | 420 | 97.7 | 98 | 25.7 | 26 | 300 | 110 | – | – | – | –
CCCC[C@H](NC(=O)[C@@H](Cc1c[nH]c2ccccc12)NC(=O)CNC(=O)[C@@H](CCCC)NC(=O)[C@@H](N)Cc1ccc(O)cc1)C(=O)N[C@@H](CC(=O)O)C(=O)N[C@@H](Cc1ccccc1)C(N)=O | 47.9 | 20 | 631 | 270 | 4.1 | 75 | 110 | 20 | 310 | 1000 | – | – | 2190 | 2200 | – | – | inactive | – | – | –
CCCC[C@@H](C(=O)N[C@@H](CC(=O)O)C(=O)N[C@@H](Cc1ccccc1)C(N)=O)N(C)C(=O)[C@H](Cc1c[nH]c2ccccc12)NC(=O)CNC(=O)[C@@H]1CCCN1C(=O)[C@@H](N)Cc1ccc(O)cc1 | 3390 | 1500 | – | – | – | – | – | – | – | – | – | – | 0.219 | 0.22 | – | – | – | 5 | 1.2 | –
CCCC[C@H](NC(=O)[C@H](Cc1c[nH]c2ccccc12)NC(=O)CNC(=O)[C@@H](CCCC)NC(=O)[C@@H](N)Cc1ccc(O)cc1)C(=O)N[C@@H](CC(=O)O)C(=O)N[C@@H](Cc1ccccc1)C(N)=O | 6.03 | 2.6 | 60.3 | 26 | 4.5 | 81 | 88 | 0.46 | 23 | 210 | 9.55 | 9.6 | 15.1 | 15 | 2500 | 1900 | – | – | – | –
CCCC[C@@H](NC(=O)[C@@H](N)Cc1ccc(O)cc1)C(=O)NCC(=O)N[C@H](Cc1c[nH]c2ccccc12)C(=O)N(C)[C@@H](CCCC)C(=O)N[C@@H](CC(=O)O)C(=O)N[C@@H](Cc1ccccc1)C(N)=O | 724 | 310 | 2880 | 1200 | – | – | 47 | 250 | 700 | – | 9120 | 910 | 1100 | 1100 | – | – | inactive | – | 8.8 | inactive
